Measured values gathered from unrelated publications.
Each line is one published result; the experiments were not run side by side.
PIK3CA: Phosphatidylinositol 4,5-bisphosphate 3-kinase catalytic subunit alpha isoform (PIK3CA, Homo sapiens, UniProt P42336)
PIK3CB: Phosphatidylinositol 4,5-bisphosphate 3-kinase catalytic subunit beta isoform (PIK3CB, Homo sapiens, UniProt P42338)
KDR: Vascular endothelial growth factor receptor 2 (KDR, Homo sapiens, UniProt P35968)

CN(C)C(=O)c1cc2cnc(Nc3cc(C(=O)O)cc(-c4ccc5c(=O)cc(N6CCOCC6)oc5c4)c3)nc2n1C1CCCC1 — IC50 (PIK3CA; enzyme activity, inhibitor, radiometric): 111 nM
O=C1C(=Nc2ccccc2Br)c2ccccc2N1Cc1ccccc1 — IC50 (PIK3CB; enzyme activity, inhibitor, ADP detection): 16.6 nM
CC(C)C[C@H](NC(=O)[C@@H](NC(=O)N[C@@H](Cc1ccccc1)C(=O)O)[C@@H]1CCN=C(N)N1)C(=O)N[C@H](C=O)Cc1ccccc1 — IC50 (Cathepsin G (CTSG, Homo sapiens, UniProt P08311); enzyme activity, inhibitor): 4190 nM
O=[N+]([O-])c1ccc(O)c(C=NNc2ccc(C(F)(F)F)cc2)c1 — IC50 (KDR; enzyme activity, inhibitor, ATP luminescence): 20700 nM
CN(C)C(=O)c1cc2cnc(Nc3ccc(-c4cccc5c(=O)cc(N6CCOCC6)oc45)cn3)nc2n1C1CCCC1 — IC50 (PIK3CA; enzyme activity, inhibitor, radiometric): > 10000 nM
O=C1Nc2ccccc2C1=Nc1cccc(Cl)c1 — IC50 (PIK3CB; enzyme activity, inhibitor, ADP detection): 511 nM
COc1ccc(Nc2nc(Nc3ccc4ncccc4c3)nc(N3CCOCC3)n2)cc1 — IC50 (PIK3CA; enzyme activity, inhibitor, ADP detection): 1290 nM
Cc1c(N2CCOCC2)oc2c(-c3ccc(Nc4ncc5cc(C(=O)N(C)C)n(C6CCCC6)c5n4)cc3F)cccc2c1=O — IC50 (PIK3CA; enzyme activity, inhibitor, radiometric): > 10000 nM
Cc1ccc(CN2C(=O)C(=Nc3cccc(Cl)c3)c3ccccc32)cc1 — IC50 (PIK3CA; enzyme activity, inhibitor, ADP detection): 27.6 nM
CC1=C(/C=C/C(C)=C/C=C/C(C)=C/C=C/C=C(C)/C=C/C=C(C)/C=C/C2=C(C)CCCC2(C)C)C(C)(C)CCC1 — IC50 (KDR; enzyme activity, inhibitor, TR-FRET): > 40000 nM
O=C(O)CC[C@H](NC(=O)N[C@@H](CCCCNC(=O)[C@H](Cc1ccc2ccccc2c1)NC(=O)[C@H]1CC[C@H](CNC(=O)CN2CCN(CC(=O)O)CCN(CC(=O)O)CCN(CC(=O)O)CC2)CC1)C(=O)O)C(=O)O — IC50 (Glutamate carboxypeptidase 2 (FOLH1, Homo sapiens, UniProt Q04609); ligand displacement in cells, radioligand): 7.8 nM
CN(C)C(=O)c1cc2cnc(Nc3cc(C(F)(F)F)c(-c4ccc5c(=O)cc(N6CCOCC6)oc5c4)cn3)nc2n1C1CCCC1 — IC50 (PIK3CA; enzyme activity, inhibitor, radiometric): > 10000 nM
O=C1C(=Nc2ccccc2I)c2ccccc2N1Cc1ccc(Br)cc1 — IC50 (PIK3CB; enzyme activity, inhibitor, ADP detection): 435 nM
C[C@@H]1O[C@@H](O[C@H]2[C@H](Oc3cc(O)c4c(=O)cc(-c5ccc(O)cc5)oc4c3)O[C@H](CO)[C@@H](O)[C@@H]2O)[C@H](O)[C@H](O)[C@H]1O — IC50 (KDR; enzyme activity, inhibitor, TR-FRET): > 40000 nM
COc1ccc(-c2cc(=O)c3cccc(Nc4ncc5cc(C(=O)N(C)C)n(C6CCCC6)c5n4)c3o2)cc1 — IC50 (PIK3CA; enzyme activity, inhibitor, radiometric): > 10000 nM
O=[N+]([O-])c1cc(Br)c(O)c(C=NNc2ccc(C(F)(F)F)cc2)c1 — IC50 (KDR; enzyme activity, inhibitor, ATP luminescence): 8950 nM
CN(C)C(=O)c1cc2cnc(Nc3ccc(-c4ccc5c(=O)cc(N6CCOCC6)oc5c4)cc3)nc2n1C1CCCC1 — IC50 (PIK3CA; enzyme activity, inhibitor, radiometric): 5780 nM
O=[N+]([O-])c1cc(I)c(O)c(C=NNc2ccc(Cl)cc2)c1 — IC50 (KDR; enzyme activity, inhibitor, ATP luminescence): 7830 nM
Cc1cccc(N=C2C(=O)Nc3ccccc32)c1 — IC50 (PIK3CB; enzyme activity, inhibitor, ADP detection): 134 nM
O=[N+]([O-])c1cc(I)c(O)c(C=NNc2ccc(C(F)(F)F)cc2)c1 — IC50 (KDR; enzyme activity, inhibitor, ATP luminescence): 4440 nM
CN(C)C(=O)c1cc2cnc(Nc3cncc(-c4cccc5c(=O)cc(N6CCOCC6)oc45)c3)nc2n1C1CCCC1 — IC50 (PIK3CA; enzyme activity, inhibitor, radiometric): > 10000 nM
Cc1cccc(N=C2C(=O)N(Cc3cccc(Cl)c3)c3ccccc32)c1 — IC50 (PIK3CB; enzyme activity, inhibitor, ADP detection): 33.9 nM
CC(=O)OC[C@H]1O[C@@H]([S-])[C@H](OC(C)=O)[C@@H](OC(C)=O)[C@@H]1OC(C)=O.CCP(CC)CC.[Au+] — IC50 (Thioredoxin reductase 1, cytoplasmic (TXNRD1, Homo sapiens, UniProt Q16881); enzyme activity, inhibitor, absorbance): 397 nM
O=C1C(=Nc2ccc(Cl)cc2Br)c2ccccc2N1Cc1ccc(Br)cc1 — IC50 (PIK3CB; enzyme activity, inhibitor, ADP detection): 34.4 nM
O=[N+]([O-])c1cc(I)c(O)c(C=NNc2ccc(Br)cc2)c1 — IC50 (KDR; enzyme activity, inhibitor, ATP luminescence): 6520 nM
CN(C)C(=O)c1cc2cnc(Nc3ccc(-c4cccc5c(=O)cc(N6CCNCC6)oc45)cc3)nc2n1C1CCCC1 — IC50 (PIK3CA; enzyme activity, inhibitor, radiometric): > 10000 nM
O=C(CCc1ccc(Cl)cc1)N1C(=O)C(=Nc2ccc(Cl)cc2Br)c2ccccc21 — IC50 (PIK3CB; enzyme activity, inhibitor, ADP detection): 810 nM
